ChEMBL document CHEMBL4024790 (J Med Chem, 2018)

Legend:
Rattus norvegicus = organism: Rattus norvegicus; experiment: Toxicity in rat assessed as effect on vasculature up to 1 month by microscopic method; settings: in vivo
Mus musculus [1] = organism: Mus musculus; experiment: Increase in cGMP level in CD-1 mouse brain striatum assessed as unbound brain concentration required to show the effect by immunoassay; assay type: functional
Summary of the method: (§1)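 CD-1 mice given compound; brains fixed by focused microwave irradiation, and cortex, striatum and hippocampus dissected and homogenized in 0.5 N HCl, then centrifuged. cGMP in the supernatant measured by enzyme immunoassay. Unbound brain concentration taken from satellite animals. Dose-response and time-course data combined, and a linear Cbu–cGMP model fitted. The Cbu E50 is the projected Cbu giving a 50% rise in cGMP. Statistics by one-way ANOVA with Fisher's PLSD, p<0.05.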

Canis familiaris [2] = organism: Canis familiaris; experiment: Cardiotoxicity in dog up to 1 month by microscopic method; assay type: toxicity, Canis lupus familiaris
Cytochrome P450 2B6 = target: T1, Cytochrome P450 2B6 (Homo sapiens, UniProt P20813); experiment: Time-dependant inhibition of recombinant human CYP2B6; assay type: ADME; settings: recombinant enzyme
T1 sequence (P20813 whole entry): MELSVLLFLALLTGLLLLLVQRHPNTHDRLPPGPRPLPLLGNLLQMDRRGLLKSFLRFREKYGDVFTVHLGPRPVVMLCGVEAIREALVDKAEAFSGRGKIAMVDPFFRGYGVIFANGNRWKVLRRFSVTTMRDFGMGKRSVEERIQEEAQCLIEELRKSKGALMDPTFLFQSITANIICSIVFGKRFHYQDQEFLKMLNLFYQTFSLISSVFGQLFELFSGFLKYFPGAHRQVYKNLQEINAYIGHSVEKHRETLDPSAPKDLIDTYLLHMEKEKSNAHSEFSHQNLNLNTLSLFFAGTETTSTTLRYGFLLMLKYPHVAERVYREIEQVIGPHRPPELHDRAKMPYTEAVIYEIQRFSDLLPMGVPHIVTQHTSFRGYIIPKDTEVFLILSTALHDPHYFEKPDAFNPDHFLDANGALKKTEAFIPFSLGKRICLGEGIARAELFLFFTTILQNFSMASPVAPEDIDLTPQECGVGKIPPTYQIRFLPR

Cytochrome P450 2C19 = Cytochrome P450 2C19 (Homo sapiens, UniProt P33261); experiment: Inhibition of recombinant human CYP2C19; assay type: ADME; settings: recombinant enzyme
Cytochrome P450 2C19, sequence (P33261 whole entry): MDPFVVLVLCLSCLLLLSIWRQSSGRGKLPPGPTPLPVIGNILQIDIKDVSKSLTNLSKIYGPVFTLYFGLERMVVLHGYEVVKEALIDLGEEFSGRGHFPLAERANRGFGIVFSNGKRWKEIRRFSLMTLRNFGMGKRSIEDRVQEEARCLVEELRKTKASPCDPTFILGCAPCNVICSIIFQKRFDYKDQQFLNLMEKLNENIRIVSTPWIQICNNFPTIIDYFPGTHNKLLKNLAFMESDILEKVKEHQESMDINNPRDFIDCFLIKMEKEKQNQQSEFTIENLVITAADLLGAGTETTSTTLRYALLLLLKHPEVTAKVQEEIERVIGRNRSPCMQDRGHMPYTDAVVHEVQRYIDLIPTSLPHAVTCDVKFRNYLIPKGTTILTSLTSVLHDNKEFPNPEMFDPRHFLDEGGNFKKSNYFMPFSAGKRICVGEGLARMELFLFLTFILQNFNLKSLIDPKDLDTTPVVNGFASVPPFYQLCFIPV

Canis familiaris [3] = experiment: Cardiotoxicity in dog up to 15 mg/kg/day, po for 14 days by microscopic method; assay type: toxicity, organism-based, Canis lupus familiaris; settings: in vivo, 336 h
Mus musculus [4] = organism: Mus musculus; experiment: Increase in cGMP level in CD-1 mouse brain cortex by immunoassay; assay type: functional
Summary of the method: (§2)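 CD-1 mice dosed SC (solution in 20% SBE-β-CD with 2 molar equivalents 1N HCl, 1 mL/kg); euthanized by focused microwave irradiation of brain; cortex, striatum, hippocampus homogenized in 0.5 N HCl, centrifuged; cyclic nucleotides in supernatant by enzyme immunoassay. Unbound brain exposure from satellite animals; dose-response and time-course data combined with linear model; one-way ANOVA with Fisher's PLSD.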

Mus musculus [5] = organism: Mus musculus; experiment: Increase in cGMP level in CD-1 mouse brain cortex assessed per nM of unbound brain concentration by immunoassay; assay type: functional; summary of the method: as §2
[6] = Oral bioavailability in beagle dog at 5 mg/kg administered via gavage by LC-MS/MS analysis; assay type: ADME, organism-based, Canis lupus familiaris; settings: in vivo
Cytochrome P450 1A2 = target: T2, Cytochrome P450 1A2 (Homo sapiens, UniProt P05177); experiment: Time-dependant inhibition of recombinant human CYP1A2; assay type: ADME; settings: recombinant enzyme
T2 sequence (P05177 whole entry): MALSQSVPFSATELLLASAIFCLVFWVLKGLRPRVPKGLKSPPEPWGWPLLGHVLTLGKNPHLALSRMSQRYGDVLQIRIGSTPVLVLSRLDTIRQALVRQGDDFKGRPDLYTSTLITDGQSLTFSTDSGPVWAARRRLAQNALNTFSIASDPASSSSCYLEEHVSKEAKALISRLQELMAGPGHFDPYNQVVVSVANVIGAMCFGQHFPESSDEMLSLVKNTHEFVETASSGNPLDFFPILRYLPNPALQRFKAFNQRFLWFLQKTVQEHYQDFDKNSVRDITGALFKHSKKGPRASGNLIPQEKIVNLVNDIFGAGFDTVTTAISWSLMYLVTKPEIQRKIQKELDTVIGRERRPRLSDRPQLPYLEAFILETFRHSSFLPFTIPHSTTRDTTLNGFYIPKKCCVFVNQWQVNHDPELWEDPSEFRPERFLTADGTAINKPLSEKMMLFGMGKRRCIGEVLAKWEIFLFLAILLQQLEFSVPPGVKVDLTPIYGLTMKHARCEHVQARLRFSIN

[7] = Cmax in beagle dog at 5 mg/kg, po administered via gavage by LC-MS/MS analysis; assay type: ADME, organism-based, Canis lupus familiaris; design: dose 5 mg/kg, route oral; settings: in vivo
[8] = Tmax in Wistar Han rat at 5 mg/kg, po administered via gavage by LC-MS/MS analysis; assay type: ADME, organism-based; settings: in vivo
[9] = Drug metabolism in human hepatocytes assessed as 1-(7-methyl-5-(1-methyl-5-(5-(trifluoromethyl)pyridin-2-yl)-1H-pyrazol-4-yl)imidazo[1,5-f][1,2,4]triazin-4-yl)azetidin-3-ol formation at 1 to 50 uM after 1 hr by LC-MS/MS analysis; assay type: ADME, cell-based, Hepatocyte
Summary of the method: (§3)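 Rat, dog or human liver microsomes or hepatocytes (P450 0.35–0.5 µM final) incubated with compound at 1, 10 or 50 µM in 100 mM phosphate buffer with 1 mM NADP regenerating system, 37°C for 1 h; quenched with 4 volumes acetonitrile, centrifuged, supernatant evaporated, reconstituted in 5% aqueous acetonitrile and analysed by reversed-phase LC.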

[10] = Ratio of unbound brain concentration to unbound plasma concentration in iv or sc dosed Wistar Han rat; assay type: ADME, organism-based; settings: brain and plasma, read-out: K(p,uu,brain)
Summary of the method: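 Compound given sc to mice, iv and/or sc to rats, po to dogs and sc to monkeys; sc doses as a solution in 20% SBE-BCD + 2 molar equiv 1N HCl. Plasma, whole brain and CSF taken at matched times from 2 min to 24 h and quantified by LC-MS/MS. Fraction unbound in plasma and brain homogenate (diluted 4-fold, dilution factor 5 applied) by 6 h equilibrium dialysis against phosphate buffer at 37°C.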

Liver = experiment: Drug metabolism in rat liver microsomes assessed as 3-(7-methyl-5-(1-methyl-5-(5-(trifluoromethyl)pyridin-2-yl)-1H-pyrazol-4-yl)imidazo[1,5-f][1,2,4]triazin-4-ylamino)propanoic acid formation at 1 to 50 uM after 1 hr by LC-MS/MS analysis; assay type: ADME, microsome; summary of the method: as §3
Canis familiaris [11] = experiment: Toxicity in dog up to 30 mg/kg, po administered as single dose by microscopic method; assay type: organism-based, Canis lupus familiaris; settings: in vivo
[12] = Cmax in Wistar Han rat at 1 mg/kg, iv by LC-MS/MS analysis; assay type: ADME, organism-based; design: dose 1 mg/kg, route intravenous; settings: in vivo
Summary of the method: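 Male Wistar-Han rats given single 1 mg/kg IV; beagle dogs 0.3 mg/kg IV; solution in 20% (w/v) sulfobutyl ether β-cyclodextrin with hydrochloric acid, 1 mL/kg (rat) or 0.4 mL/kg (dog). Blood via carotid artery cannula between 2 min and 24 h into EDTA tubes; plasma analysed by LC-MS/MS with positive electrospray.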

Mus musculus [13] = organism: Mus musculus; experiment: Increase in cGMP level in CD-1 mouse brain striatum assessed per nM of unbound brain concentration by immunoassay; assay type: functional; summary of the method: as §1

- TDI (Cytochrome P450 2B6): Not Active
- inhibition (INH) (Cytochrome P450 2C19): Not Active
- bioavailability [6]: 57%
- TDI (Cytochrome P450 1A2): Not Active
- Cmax [7]: 1770 ng/mL
- Tmax [8]: 4.8 min
- Drug metabolism [9]: Metabolite_Detected
- Kp uu [10]: 0.71
- Drug metabolism (Liver): Metabolite_Detected
- Cmax [12]: 1020 ng/mL
SMILES: Cc1nc(-c2cnn(C)c2-c2ccc(C(F)(F)F)cn2)c2c(N3CCC3)ncnn12 [PF-05180999]
- Activity (Rattus norvegicus): Non-Toxic
- fEC50 (Mus musculus [1]): 98 nM
- Activity (Canis familiaris [2]): Non-Toxic
- Activity (Canis familiaris [3]): Non-Toxic
- Activity (Mus musculus [4]): Dose-dependent effect
- Activity (Mus musculus [5]): 0.63%
- Activity (Canis familiaris [11]): Non-Toxic
- Activity (Mus musculus [13]): 0.51%
